In ChEMBL document CHEMBL1123247, “Nucleoside conjugates. 7. Synthesis and antitumor activity of 1-beta-D-arabinofuranosylcytosine conjugates of ether lipids” (J Med Chem, 1986):

Key:
[1] = system: P388; assay: Antitumor activity was determined against the ip implanted P388 leukemia in mice by range in survival days at 67 mg/kg (treatment of 1,5,9qd schedule) dosage; Range is 21-31; format: functional, Mus musculus; details: route intraperitoneal
[2] = system: P388; assay: Antitumor activity was determined against the ip implanted P388 leukemia in mice by percent median survival rate (treated/control) at 60 mg/kg (1-5qd treatment schedule) dosage; 23.0/11.0; format: functional, Mus musculus; details: route intraperitoneal
[3] = system: L1210; assay: Antitumor activity against ip implanted L1210 leukemia in mice expressed as active dose range (1 qd treatment schedule) required to produce increase in life span by >25% was determined; Range is 300-500; format: functional, Mus musculus
How it was run: (§1)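 DBA/2J mice, groups of 6 (23-28 g), were inoculated ip with 1 × 10^6 L1210 cells on day 0. Dosing was ip from 24 h, in 0.9% NaCl with 0.5% Tween-80 (sonicated solution or suspension). Mice were observed daily until death or day 45. Median survival T/C followed NCI protocols, and ILS = (T/C − 1) × 100. Active range means doses giving ILS ≥25%; optimal dose means greatest ILS.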

[4] = system: L1210; assay: Antitumor activity was determined against the ic implanted L1210 lymphoid leukemia in mice by range in survival days at 80 mg/kg (1-5qd treatment schedule) dosage; Range is 11-24; format: functional, Mus musculus
[5] = system: L1210; assay: Antitumor activity was determined against the ip implanted L1210 leukemia in mice by percent median survival rate (treated/control) at 300 mg/kg (treatment of 1qd schedule) dosage; 20.5/6.5; format: functional, Mus musculus; details: route intraperitoneal
How it was run: (§2)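 DBA/2J mice, 23-28 g, in groups of 6, were inoculated ip with 1×10^6 L1210 cells on day 0. Dosing was ip starting 24 h later on the stated daily schedules. Conjugates were given as sonicated solutions and reference prodrugs as suspensions in 0.9% NaCl with 0.5% Tween-80. Mice were observed daily until death or 45 days. Median survival T/C was calculated from survivors per NCI protocols.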

[6] = system: P388; assay: Antitumor activity was determined against the ip implanted P388 leukemia in mice by percent increase in life span at 500 mg/kg (1 qd treatment schedule) dosage; format: functional, Mus musculus; details: route intraperitoneal
How it was run: (§3)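 DBA/2J mice, 23-33 g, in groups of 6, were inoculated ip with 1×10^6 P388 cells on day 0. Dosing was ip from 24 h on the stated schedules, in 0.9% NaCl with 0.5% Tween-80 (sonicated solution or suspension). Survival was followed daily until death or 45 days. Median T/C was calculated from survivors per NCI protocols, with ILS = (T/C − 1) × 100.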

[7] = system: P388; assay: Antitumor activity was determined against the ip implanted P388 leukemia in mice by percent median survival rate (treated/control) at 60 mg/kg (1-5qd treatment schedule) dosage; >45.0/11.0; format: functional, Mus musculus; details: route intraperitoneal
[8] = system: L1210; assay: Antitumor activity against the ic implanted L1210 lymphoid leukemia in mice expressed as optimal dose (1 qd treatment schedule) required to produce greatest increase in life span was determined; format: functional, Mus musculus
How it was run: (§4)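 DBA/2J mice, groups of 6 (26-32 g), got 1 × 10^5 L1210 cells ic on day 0. Dosing was ip starting 24 h later, as a sonicated solution or suspension in 0.9% NaCl with 0.5% Tween-80, over a wide dose range. Mice were followed daily until death. Median survival T/C was taken from survivors per NCI protocols, and ILS = (T/C − 1) × 100. Active range means doses giving ILS ≥25%; optimal dose means greatest ILS.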

[9] = system: L1210; assay: Antitumor activity was determined against the ic implanted L1210 lymphoid leukemia in mice by change in body weight at 300 mg/kg (1 qd treatment schedule) dosage
[10] = system: L1210; assay: Antitumor activity was determined against the ip implanted L1210 leukemia in mice by percent median survival rate (treated/control) at 400 mg/kg (treatment of 1qd schedule) dosage; 27.5/7.0; format: functional, Mus musculus; details: route intraperitoneal; how it was run: as §2
[11] = system: P388; assay: Antitumor activity against ip implanted P388 leukemia in mice expressed as active dose range (1,5,9qd treatment schedule) required to produce increase in life span by >25% was determined; Range is 67-133; format: functional, Mus musculus
How it was run: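 P388 leukemia: 1 × 10^6 cells were given ip on day 0 to DBA/2J mice, groups of 6 (23-33 g). Treatment was ip from 24 h after inoculation, vehicle 0.9% NaCl with 0.5% Tween-80. Mice were observed daily until death or 45 days. Median survival T/C was calculated from survivors per NCI protocols, and ILS = (T/C − 1) × 100. Active range means doses giving ILS ≥25%; optimal dose means greatest ILS.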

[12] = system: P388; assay: Antitumor activity was determined against the ip implanted P388 leukemia in mice by range in survival days at 133 mg/kg (treatment of 1,5,9qd schedule) dosage; Range is 23->45; format: functional, Mus musculus; details: route intraperitoneal
[13] = system: L1210; assay: Antitumor activity against ip implanted L1210 leukemia in mice expressed as active dose range (1-5qd treatment schedule) required to produce increase in life span by >25% was determined; Range is 40-80; format: functional, Mus musculus; how it was run: as §1
[14] = system: L1210; assay: Antitumor activity was determined against the ic implanted L1210 lymphoid leukemia in mice by range in survival days at 100 mg/kg (treatment of 1-5qd schedule) dosage; Range is 21-24; format: functional, Mus musculus
[15] = system: L1210; assay: Antitumor activity against the ic implanted L1210 lymphoid leukemia in mice expressed as optimal dose (1, 5, 9qd treatment schedule) required to produce greatest increase in life span was determined; format: functional, Mus musculus; how it was run: as §4
[16] = system: L1210; assay: Antitumor activity was determined against the ic implanted L1210 lymphoid leukemia in mice by median survival time at 167 mg/kg (treatment of 1, 5, 9qd schedule) dosage; 21.0/7.0
[17] = system: P388; assay: Antitumor activity was determined against the ip implanted P388 leukemia in mice by percent median survival rate (treated/control) at 60 mg/kg (treatment of 1-5qd schedule) dosage; >45.0/11.0; format: functional, Mus musculus; details: route intraperitoneal
[18] = system: L1210 leukemia (mouse); assay: Antitumor activity was determined against the ic implanted L1210 lymphoid leukemia in mice by percent median survival rate (treated/control) at 500 mg/kg (treatment of 1qd schedule) dosage; 23.0/7.0
[19] = system: L1210; assay: Antitumor activity against ic implanted L1210 lymphoid leukemia in mice expressed as active dose range (1-5qd treatment schedule) required to produce increase in life span by >25% was determined; Range is 50-300; format: functional, Mus musculus; how it was run: as §4
[20] = system: P388; assay: Antitumor activity was determined against the ip implanted P388 leukemia in mice by 45-day survivors in mice at 200 mg/kg (treatment of 1-5qd schedule) dosage; format: functional, Mus musculus; details: route intraperitoneal; how it was run: as §3
[21] = system: Non-small cell lung cancer cell line; assay: Compound was tested for the inhibition of non- small cell lung cancer; format: functional, cell-based; details: Homo sapiens
How it was run: (§5)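 Human leukemia and solid tumor cells in culture were exposed to compound for 48 h. Viability was scored by trypan blue dye exclusion. IC50 (50% inhibition) was estimated from response curves of three separate experiments.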

[22] = system: Small cell lung cancer cell line; assay: Compound was tested for the inhibition of small cell lung cancer; format: functional, cell-based; details: Homo sapiens; how it was run: as §5
[23] = system: CML/BC; assay: Compound was tested for the inhibition of CML/BC(chronic myeloid leukemia, blast crisis); format: functional, cell-based; details: Homo sapiens; how it was run: as §5

CCCCCCCCCCCCCCCCCCOCC(COP(=O)(O)OP(=O)(O)OC[C@H]1O[C@@H](n2ccc(N)nc2=O)[C@@H](O)[C@@H]1O)OC(=O)CCCCCCCCCCCCCCC (mixture of isomers) showed a Range [1] of 21, a T/C [2] of 23% and an Active dose range [3] of 300 mg/kg/day.
CCCCCCCCCCCCCCCC(=O)OC[C@H](COP(=O)(O)OP(=O)(O)OC[C@H]1O[C@@H](n2ccc(N)nc2=O)[C@@H](O)[C@@H]1O)OC(=O)CCCCCCCCCCCCCCC was tested, and the Range [4] was 11, the median survival time [5] was 20.5 days and the ILS [6] was >309. For the same compound, the T/C [7] was >45%, the Optimal dose [8] was 300 mg and the Weight change [9] was -0.88 g mouse-1.
CCCCCCCCCCCCCCCCOCC(COP(=O)(O)OP(=O)(O)OC[C@H]1O[C@@H](n2ccc(N)nc2=O)[C@@H](O)[C@@H]1O)OC(=O)CCCCCCCCCCCCCCC (mixture of isomers) gave a T/C [10] of 27.5%, an Active dose range [11] of 67 mg/kg/day and a Range [12] of 23. It also gave an Active dose range [13] of 40 mg/kg/day, a Range [14] of 21 and an Optimal dose [15] of 167 mg. The median survival time [16] was 21 days, the T/C [17] was >45% and the T/C [18] was 23%.
Nc1ccn([C@@H]2O[C@H](CO)[C@@H](O)[C@@H]2O)c(=O)n1 [CYTARABINE] gave an Active dose range [19] of 50 mg/kg/day, a Survivors [20] of 0 and an IC50 [21] of 34 µM. For the same compound, the IC50 [22] was > 100 µM and the IC50 [23] was 210 nM.
